# ChEMBL document CHEMBL4689842, “EUbOPEN Chemogenomics Library wave 1” (2021)
# Tested on: U2OS
# Experiment: Multiplex assay against U2OS
# Assay type: toxicity, cell-based
# Settings: human
# Outline: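 Live cells were stained at seeding with Hoechst33342, BioTracker Green Microtubule Cytoskeleton Dye, MitoTracker Red and Annexin V Alexa Fluor 680. Following compound addition, they were imaged on a CQ1 microscope at 37°C and 5% CO2 and gated by CellPathfinder machine learning into Hoechst high-intensity objects or normal cells, with normal cells split into healthy, pyknosed or fragmented nuclei and pyknosed cells into mitotic or apoptotic. Tubulin, mitochondrial-mass and membrane-permeability phenotypes are per cents of healthy-nucleus cells.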
# [1] = 12 h, 1 µM, compound concentration 1 uM, replicate 1
# [2] = 12 h, 1 µM, compound concentration 1 uM, replicate 2
# [3] = 12 h, 10 µM, compound concentration 10 uM, replicate 1
# [4] = 12 h, 10 µM, compound concentration 10 uM, replicate 2
# [5] = 24 h, 1 µM, compound concentration 1 uM, replicate 1
# [6] = 24 h, 1 µM, compound concentration 1 uM, replicate 2
# [7] = 24 h, 10 µM, compound concentration 10 uM, replicate 1
# [8] = 24 h, 10 µM, compound concentration 10 uM, replicate 2
# [9] = 48 h, 1 µM, compound concentration 1 uM, replicate 1
# [10] = 48 h, 1 µM, compound concentration 1 uM, replicate 2
# [11] = 48 h, 10 µM, compound concentration 10 uM, replicate 1
# [12] = 48 h, 10 µM, compound concentration 10 uM, replicate 2
compound,measurement,setting,value
CN(C)CC#Cc1ccc(OCCCc2sc(N3CCc4cccc(C(=O)Nc5nc6ccccc6s5)c4C3)nc2C(=O)O)c(F)c1 [A-1155463],Population Apoptotic (%),[1],63%
same,Population Fragmented Nuclei (%),[1],13%
same,Population Healthy Nuclei (%),[1],65%
same,Population Hoechst High Intensity Objects (%),[1],12%
same,Population Membrane Permeable-Phenotype (%),[1],14%
same,Population Mitochondria Different-Phenotype (%),[1],14%
same,Population Mitotic Cells (%),[1],36%
same,Population Normal (%),[1],87%
same,Population Pyknosed Nuclei (%),[1],21%
same,Population Tubulin-Different-Phenotype (%),[1],11%
same,Total Cell Count,[1],175
same,Population Apoptotic (%),[2],66%
same,Population Fragmented Nuclei (%),[2],39%
same,Population Healthy Nuclei (%),[2],53%
same,Population Hoechst High Intensity Objects (%),[2],4%
same,Population Membrane Permeable-Phenotype (%),[2],13%
same,Population Mitochondria Different-Phenotype (%),[2],31%
same,Population Mitotic Cells (%),[2],33%
same,Population Normal (%),[2],95%
same,Population Pyknosed Nuclei (%),[2],7%
same,Population Tubulin-Different-Phenotype (%),[2],27%
same,Total Cell Count,[2],86
same,Population Apoptotic (%),[3],61%
same,Population Fragmented Nuclei (%),[3],25%
same,Population Healthy Nuclei (%),[3],55%
same,Population Hoechst High Intensity Objects (%),[3],6%
same,Population Membrane Permeable-Phenotype (%),[3],8%
same,Population Mitochondria Different-Phenotype (%),[3],15%
same,Population Mitotic Cells (%),[3],38%
same,Population Normal (%),[3],93%
same,Population Pyknosed Nuclei (%),[3],19%
same,Population Tubulin-Different-Phenotype (%),[3],13%
same,Total Cell Count,[3],189
same,Population Apoptotic (%),[4],86%
same,Population Fragmented Nuclei (%),[4],33%
same,Population Healthy Nuclei (%),[4],42%
same,Population Hoechst High Intensity Objects (%),[4],5%
same,Population Membrane Permeable-Phenotype (%),[4],24%
same,Population Mitochondria Different-Phenotype (%),[4],16%
same,Population Mitotic Cells (%),[4],13%
same,Population Normal (%),[4],94%
same,Population Pyknosed Nuclei (%),[4],23%
same,Population Tubulin-Different-Phenotype (%),[4],25%
same,Total Cell Count,[4],133
same,Population Apoptotic (%),[5],47%
same,Population Fragmented Nuclei (%),[5],19%
same,Population Healthy Nuclei (%),[5],58%
same,Population Hoechst High Intensity Objects (%),[5],5%
same,Population Membrane Permeable-Phenotype (%),[5],11%
same,Population Mitochondria Different-Phenotype (%),[5],15%
same,Population Mitotic Cells (%),[5],52%
same,Population Normal (%),[5],94%
same,Population Pyknosed Nuclei (%),[5],21%
same,Population Tubulin-Different-Phenotype (%),[5],6%
same,Total Cell Count,[5],222
same,Population Apoptotic (%),[6],50%
same,Population Fragmented Nuclei (%),[6],36%
same,Population Healthy Nuclei (%),[6],54%
same,Population Hoechst High Intensity Objects (%),[6],7%
same,Population Membrane Permeable-Phenotype (%),[6],13%
same,Population Mitochondria Different-Phenotype (%),[6],32%
same,Population Mitotic Cells (%),[6],50%
same,Population Normal (%),[6],92%
same,Population Pyknosed Nuclei (%),[6],9%
same,Population Tubulin-Different-Phenotype (%),[6],28%
same,Total Cell Count,[6],92
same,Population Apoptotic (%),[7],58%
same,Population Fragmented Nuclei (%),[7],20%
same,Population Healthy Nuclei (%),[7],51%
same,Population Hoechst High Intensity Objects (%),[7],5%
same,Population Membrane Permeable-Phenotype (%),[7],13%
same,Population Mitochondria Different-Phenotype (%),[7],23%
same,Population Mitotic Cells (%),[7],41%
same,Population Normal (%),[7],94%
same,Population Pyknosed Nuclei (%),[7],27%
same,Population Tubulin-Different-Phenotype (%),[7],12%
same,Total Cell Count,[7],194
same,Population Apoptotic (%),[8],81%
same,Population Fragmented Nuclei (%),[8],32%
same,Population Healthy Nuclei (%),[8],45%
same,Population Hoechst High Intensity Objects (%),[8],10%
same,Population Membrane Permeable-Phenotype (%),[8],20%
same,Population Mitochondria Different-Phenotype (%),[8],14%
same,Population Mitotic Cells (%),[8],18%
same,Population Normal (%),[8],89%
same,Population Pyknosed Nuclei (%),[8],22%
same,Population Tubulin-Different-Phenotype (%),[8],21%
same,Total Cell Count,[8],135
same,Population Apoptotic (%),[9],67%
same,Population Fragmented Nuclei (%),[9],24%
same,Population Healthy Nuclei (%),[9],46%
same,Population Hoechst High Intensity Objects (%),[9],10%
same,Population Membrane Permeable-Phenotype (%),[9],7%
same,Population Mitochondria Different-Phenotype (%),[9],18%
same,Population Mitotic Cells (%),[9],32%
same,Population Normal (%),[9],89%
same,Population Pyknosed Nuclei (%),[9],29%
same,Population Tubulin-Different-Phenotype (%),[9],10%
same,Total Cell Count,[9],285
same,Population Apoptotic (%),[10],77%
same,Population Fragmented Nuclei (%),[10],28%
same,Population Healthy Nuclei (%),[10],51%
same,Population Hoechst High Intensity Objects (%),[10],5%
same,Population Membrane Permeable-Phenotype (%),[10],19%
same,Population Mitochondria Different-Phenotype (%),[10],43%
same,Population Mitotic Cells (%),[10],22%
same,Population Normal (%),[10],94%
same,Population Pyknosed Nuclei (%),[10],20%
same,Population Tubulin-Different-Phenotype (%),[10],36%
same,Total Cell Count,[10],117
same,Population Apoptotic (%),[11],74%
same,Population Fragmented Nuclei (%),[11],26%
same,Population Healthy Nuclei (%),[11],32%
same,Population Hoechst High Intensity Objects (%),[11],9%
same,Population Membrane Permeable-Phenotype (%),[11],23%
same,Population Mitochondria Different-Phenotype (%),[11],38%
same,Population Mitotic Cells (%),[11],25%
same,Population Normal (%),[11],90%
same,Population Pyknosed Nuclei (%),[11],40%
same,Population Tubulin-Different-Phenotype (%),[11],11%
same,Total Cell Count,[11],246
same,Population Apoptotic (%),[12],81%
same,Population Fragmented Nuclei (%),[12],34%
same,Population Healthy Nuclei (%),[12],35%
same,Population Hoechst High Intensity Objects (%),[12],8%
same,Population Membrane Permeable-Phenotype (%),[12],57%
same,Population Mitochondria Different-Phenotype (%),[12],51%
same,Population Mitotic Cells (%),[12],18%
same,Population Normal (%),[12],91%
same,Population Pyknosed Nuclei (%),[12],29%
same,Population Tubulin-Different-Phenotype (%),[12],57%
same,Total Cell Count,[12],139
